Measured values published in ChEMBL document CHEMBL4382271, “Eucalypglobulusals A-J, Formyl-Phloroglucinol-Terpene Meroterpenoids from Eucalyptus globulus Fruits” (J Nat Prod, 2018).
The source made the active and inactive calls. No cut-off for these calls is given here.

Key:
DU-145 = experiment: Cytotoxicity against human DU145 cells by MTT assay; assay type: functional, cell-based
Huh-7 = experiment: Cytotoxicity against human HuH7 cells by MTT assay; assay type: functional, cell-based
A549 = experiment: Cytotoxicity against human A549 cells by MTT assay; assay type: functional, cell-based
CCRF-CEM = experiment: Cytotoxicity against human CCRF-CEM cells by MTT assay; assay type: functional, cell-based
HCT-116 = experiment: Cytotoxicity against human HCT116 cells by MTT assay; assay type: functional, cell-based
[1] = molecular target: T1, DNA topoisomerase I (Bos taurus) (UniProt F1MN93); experiment: Inhibition of calf thymus topoisomerase-1 assessed as reduction in cleavage complex formation by measuring decrease in nicked form DNA using supercoiled pBR322 DNA as substrate after 30 mins by agarose gel electrophoresis assay
T1 sequence (whole entry): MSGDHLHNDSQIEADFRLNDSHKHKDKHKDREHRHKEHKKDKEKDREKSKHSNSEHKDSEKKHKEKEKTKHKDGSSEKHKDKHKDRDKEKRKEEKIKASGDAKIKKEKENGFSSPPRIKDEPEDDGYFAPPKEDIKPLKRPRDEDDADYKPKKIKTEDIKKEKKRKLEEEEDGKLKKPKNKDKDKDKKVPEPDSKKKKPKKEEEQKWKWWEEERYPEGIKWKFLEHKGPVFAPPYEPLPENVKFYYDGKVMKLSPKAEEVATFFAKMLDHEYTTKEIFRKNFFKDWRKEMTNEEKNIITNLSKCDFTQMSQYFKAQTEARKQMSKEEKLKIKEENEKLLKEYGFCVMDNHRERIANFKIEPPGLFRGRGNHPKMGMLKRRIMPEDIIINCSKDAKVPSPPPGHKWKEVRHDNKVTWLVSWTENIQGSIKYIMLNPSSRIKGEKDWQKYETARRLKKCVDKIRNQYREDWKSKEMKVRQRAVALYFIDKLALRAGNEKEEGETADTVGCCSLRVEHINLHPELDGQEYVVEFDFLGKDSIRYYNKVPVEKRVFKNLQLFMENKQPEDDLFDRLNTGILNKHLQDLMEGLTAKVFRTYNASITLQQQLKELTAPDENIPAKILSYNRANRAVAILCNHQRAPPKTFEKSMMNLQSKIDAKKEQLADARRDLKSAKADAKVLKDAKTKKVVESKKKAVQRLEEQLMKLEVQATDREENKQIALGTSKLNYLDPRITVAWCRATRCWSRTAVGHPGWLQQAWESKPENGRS

[2] = molecular target: T1, DNA topoisomerase I (Bos taurus); experiment: Inhibition of calf thymus topoisomerase-1-mediated relaxed pBR322 DNA unwinding at 25 uM preincubated with DNA for 10 mins followed by enzyme addition and measured after 30 mins by agarose gel electrophoresis assay
Outline: (§1)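 Top1-mediated unwinding assay with ethidium bromide, a DNA intercalator, as positive control. It tests whether compounds unwind DNA by intercalation.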

[3] = molecular target: T1, DNA topoisomerase I (Bos taurus); experiment: Inhibition of calf thymus topoisomerase-1-mediated supercoiled pBR322 DNA unwinding at 25 uM preincubated with DNA for 10 mins followed by enzyme addition and measured after 30 mins by agarose gel electrophoresis assay; outline: as §1
[4] = molecular target: T1, DNA topoisomerase I (Bos taurus); experiment: Inhibition of calf thymus topoisomerase-1-mediated supercoiled pBR322 DNA relaxation at 50 uM after 30 mins by agarose gel electrophoresis assay relative to control
Outline: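 Top1-mediated plasmid relaxation run at 50 μM test concentration. Camptothecin (CPT) was included as reference inhibitor. Inhibition was expressed as percentage ranges from gel band intensities.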

With `COc1cc([C@@H]2c3cc4c(cc3[C@@H](O[C@@H]3O[C@@H]5CO[C@@H](C)O[C@H]5[C@H](O)[C@H]3O)[C@H]3COC(=O)[C@H]23)OCO4)cc(OC)c1O` [ETOPOSIDE] the IC50 (DU-145) was > 10 µM, the IC50 (Huh-7) was 7.4 µM and the IC50 (A549) was > 10 µM. For the same compound, the IC50 (CCRF-CEM) was 1.1 µM and the IC50 (HCT-116) was > 10 µM.
With `CC(=O)[C@@]12C=C(C(C)C)CC[C@@]1(C)[C@H]([C@@H](CC(C)C)c1c(O)c(C=O)c(O)c(C=O)c1O)C[C@H]2O` the inhibition [1] was “Dose-dependent effect”, the inhibition [2] was “inactive” and the inhibition [3] was “inactive”.
`CC(C)CC(=O)c1c(O)c(C=O)c(O)c(C[C@@]2(C)CC[C@H]3C2=C[C@H](C(C)(C)O)CC[C@H]3C)c1O` was tested, and the IC50 (DU-145) was > 10 µM, the inhibition [4] was > 90% and the IC50 (Huh-7) was > 10 µM. For the same compound, the IC50 (A549) was 5.3 µM, the IC50 (CCRF-CEM) was 6.9 µM and the IC50 (HCT-116) was > 10 µM.
In the case of `CC(C)CC(=O)c1c(O)c(C=O)c(O)c(C[C@@]2(C)CC[C@@H]3[C@@H]2[C@H]2[C@@H](CC[C@@]3(C)O)C2(C)C)c1O` [EUCALYPTIN A], the IC50 (DU-145) is reported as 8.9 µM, the inhibition [4] is reported as > 90% and the IC50 (Huh-7) is reported as > 10 µM. For the same compound, the IC50 (A549) was 4.9 µM, the IC50 (CCRF-CEM) was > 10 µM and the IC50 (HCT-116) was 9.6 µM.
`C=C1/C=C/[C@H](C(C)(C)O)C[C@H]2[C@@H](CC(C)C)c3c(O)c(C=O)c(O)c(C=O)c3O[C@]2(C)CCC1` was tested, and the IC50 (DU-145) was > 10 µM, the inhibition [4] was 60 to 89% and the IC50 (Huh-7) was > 10 µM. For the same compound, the IC50 (A549) was > 10 µM, the IC50 (CCRF-CEM) was 3.3 µM and the IC50 (HCT-116) was > 10 µM.
In the case of `CC(C)C[C@@H](c1c(O)c(C=O)c(O)c(C=O)c1O)[C@@]1(C)CC[C@@H]2[C@@H]1[C@H]1[C@@H](CC[C@@]2(C)O)C1(C)C`, the inhibition [2] is reported as “inactive” and the inhibition [3] is reported as “inactive”.
`CC[C@@]1(O)C(=O)OCc2c1cc1n(c2=O)Cc2cc3ccccc3nc2-1` [CAMPTOTHECIN] was tested, and the IC50 (DU-145) was 0.016 µM, the inhibition [4] was > 90% and the IC50 (Huh-7) was 0.0023 µM. It also gave an IC50 (A549) of 0.04 µM, an IC50 (CCRF-CEM) of 0.002 µM and an IC50 (HCT-116) of 0.013 µM.
For `CC[n+]1c(-c2ccccc2)c2cc(N)ccc2c2ccc(N)cc21`, the inhibition [2] was “Active” and the inhibition [3] was “Active”.
With `C=C(C)[C@@H]1C=C2[C@@H](C)CC[C@@H](Cc3c(O)c(C=O)c(O)c(C(=O)CC(C)C)c3O)[C@]2(C)CC1` the IC50 (DU-145) was > 10 µM, the inhibition [4] was > 90% and the IC50 (Huh-7) was > 10 µM. For the same compound, the IC50 (A549) was 5.2 µM, the IC50 (CCRF-CEM) was > 10 µM and the IC50 (HCT-116) was 9.6 µM.
